Published values from different studies.
Lines come from different studies, so protocols differ. Converted amounts (≈) assume the structure as drawn.

| Compound | target or system | test | system | setting | measurement | result |
| --- | --- | --- | --- | --- | --- | --- |
| O=C(N/N=C1\C(=O)N(Cc2ccc(Cl)cc2)c2ccccc21)c1cc2ccccc2[nH]1 | HT-29 | cell growth or viability |  |  | IC50 | 2.64 µM |
| COC(=O)c1cc(-c2cccc(NC(=S)Nc3cc(C(F)(F)F)cc(C(F)(F)F)c3)c2)on1 | Klebsiella pneumoniae | microbial growth, broth dilution | BAA1705 |  | MIC | > 64 µg/mL |
| Cc1c(NN=C(C#N)C2=NC(=O)CS2)c(=O)n(-c2ccccc2)n1C | Klebsiella pneumoniae | microbial growth, well diffusion |  | 100000 µg/mL | inhibition zone | 25 mm |
| COc1c2ccoc2cc2oc(=O)ccc12 | RD | cell growth or viability, WST-1 |  | 48 h | IC50 | 31.8 µM |
| CCOC(=O)c1nnn(-c2cccc(NC(=O)Nc3ccc(Cl)c(Cl)c3)c2)c1C | Klebsiella pneumoniae | microbial growth, broth dilution | BAA1705 |  | MIC | > 64 µg/mL |
| CO[C@H]1/C=C/O[C@@]2(C)Oc3c(C)c(O)c4c(O)c(c(/C=N/N5CCN(C)CC5)c(O)c4c3C2=O)NC(=O)/C(C)=C\C=C\[C@H](C)[C@H](O)[C@@H](C)[C@@H](O)[C@@H](C)[C@H](OC(C)=O)[C@@H]1C | Mycobacterium tuberculosis variant bovis BCG | microbial growth | BCG | 7 days | MIC | 0.1 µg/mL (≈ 0.122 µM) |
| COC(=O)c1cc(-c2cccc(NC(=O)Nc3ccc(OC)cc3)c2)on1 | Klebsiella pneumoniae | microbial growth, broth dilution | BAA1705 |  | MIC | > 64 µg/mL |
| C1CCNCC1 | Cryptosporidium parvum | parasite growth, imaging | HCT-8 | 1 mM, 24 h, intracellular | activity vs control | 104% |
| N#Cc1ccc(CN2C(=O)/C(=N\NC(=O)c3cc4ccccc4[nH]3)c3ccccc32)cc1 | HT-29 | cell growth or viability |  |  | IC50 | 8.11 µM |
| CCC1(c2ccc(N)cc2)CCC(=O)NC1=O (stereo not drawn) | A2780 | cell growth or viability, CCK-8 |  | 48 h | IC50 | > 50 µM |
| COC(=O)c1cc(-c2cccc(NC(=O)Nc3c(C)cccc3C)c2)on1 | Klebsiella pneumoniae | microbial growth, broth dilution | BAA1705 |  | MIC | > 64 µg/mL |
| COc1c2c(cc3c1OCO3)[C@]13C=C[C@H](OC)C[C@@H]1[N@](C2)C[C@H]3OC(=O)c1ccco1 | HT-29 | cell growth or viability, WST-1 |  |  | IC50 | > 10 µM |
| O=C(N/N=C1\C(=O)N(Cc2ccccc2)c2ccc(F)cc21)c1cc2ccccc2[nH]1 | HT-29 | cell growth or viability |  |  | IC50 | 3.5 µM |
| O=C(Nc1cccc(-c2cc(C(=O)O)no2)c1)Nc1ccc(Cl)c(Cl)c1 | Klebsiella pneumoniae | microbial growth, broth dilution | BAA1705 |  | MIC | > 64 µg/mL |
| CC(C)CCCCCCCCCCCCCCc1cc(O)cc(O)c1 | Klebsiella pneumoniae | microbial growth | ATCC29665 |  | IC50 | > 200 µM |
| O=C(N/N=C1\C(=O)N(Cc2ccccc2)c2ccccc21)c1cc2ccccc2[nH]1 | HT-29 | cell growth or viability |  | 30 µM | inhibition | 92.7% |
| CCC(CCCCCCCCCCc1cc(O)cc(O)c1)C(C)C (stereo not drawn) | Klebsiella pneumoniae | microbial growth | ATCC29665 |  | IC50 | > 200 µM |
| Cc1ccc(CN2C(=O)/C(=N\NC(=O)c3cc4ccccc4[nH]3)c3ccccc32)cc1 | HT-29 | cell growth or viability |  |  | IC50 | 2.45 µM |
| CC(C)CCCCCCCCCCCCc1cc(O)cc(O)c1 | Klebsiella pneumoniae | microbial growth | ATCC29665 |  | IC50 | > 200 µM |
| O=C(N/N=C1\C(=O)N(Cc2ccccc2)c2ccc(Cl)cc21)c1cc2ccccc2[nH]1 | Swiss-3T3 | cell growth or viability |  | 72 h | IC50 | 3.49 µM |
| COC(=O)c1cc(-c2cccc(NC(=O)Nc3ccc(Cl)c(C(F)(F)F)c3)c2)on1 | Klebsiella pneumoniae | microbial growth, broth dilution | BAA1705 |  | MIC | > 64 µg/mL |
| CC(C)C(C)CCCCCCCCCCCc1cc(O)cc(O)c1 (stereo not drawn) | Streptococcus pneumoniae | microbial growth |  |  | IC50 | 47.5 µM |
| COC(=O)c1cc(-c2cccc(NC(=O)Nc3ccc(C(F)(F)F)cc3)c2)on1 | Klebsiella pneumoniae | microbial growth, broth dilution | BAA1705 |  | MIC | > 64 µg/mL |
| N#CCc1c[nH]c2ccccc12 | Cryptosporidium parvum | parasite growth | HCT-8 | 24 h, intracellular | EC50 | 546 µM |
